Results from paper PMC10041999 (Journal of chemical information and modeling, 2022).

Target: T1, VapC1 (Haemophilus influenzae, UniProt Q4QNL7)
T1 sequence (Q4QNL7 1-134): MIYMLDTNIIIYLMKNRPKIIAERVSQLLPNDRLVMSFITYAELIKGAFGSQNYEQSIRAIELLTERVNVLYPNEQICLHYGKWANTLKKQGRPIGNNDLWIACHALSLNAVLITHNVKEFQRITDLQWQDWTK
Experiment: Biochemical VapC1 ribonuclease activity assay
Parameters: species or system nontypeable Haemophilus influenzae
Procedure, shortened: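 Purified VapC1 (296 nM final) was preincubated with test compound, aurintricarboxylic acid positive control or DMSO for 30 min at room temperature in 1X RNaseAlert reaction buffer. Custom RNA substrate (5' Cy5, 3' Iowa Black RQ quencher; 100 nM final) was then added. Fluorescence (Ex 618, Em 671 nm) was read immediately and at 75 min. Activity was taken as the change between readings. Concentration-response used eleven concentrations.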

**Q.** How did the “VapC1 inhibitor (result in words)” value turn out when `Clc1ccc(C(c2ccc(Cl)cc2)n2cc[n+](C[C@@H](OCc3ccc(Cl)cc3Cl)c3ccc(Cl)cc3Cl)c2)cc1` [NCGC00015233] was run?
**A.** confirmed VapC1 inhibtors
